Measurements as given in ChEMBL document CHEMBL5303300, “EUbOPEN Chemogenomics Library - Multiplex” (2023).
Where “and” joins values, the source holds several entries; their conditions need not be identical. Equal entries are not always repeated.

Key:
HEK-293T = assay: Multiplex assay against HEK293T; format: toxicity, cell-based; conditions: human, number of replicates 2
In short: (§1)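 Live cells were stained at seeding with Hoechst33342, BioTracker Green Microtubule Cytoskeleton Dye, MitoTracker Red and Annexin V Alexa Fluor 680, then imaged on a CQ1 microscope at 37°C and 5% CO2 after compound addition. CellPathfinder machine-learning gating split cells into Hoechst high-intensity objects or normal cells. Normal cells were split into healthy, pyknosed or fragmented nuclei, and pyknosed cells into mitotic or apoptotic. Tubulin, mitochondrial-mass and membrane-permeability phenotypes are per cents of healthy-nucleus cells.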

U2OS = assay: Multiplex assay against U2OS; format: toxicity, cell-based; conditions: human, number of replicates 2; in short: as §1
[1] = 24 h, 1 µM, compound concentration 1 uM
[2] = 24 h, 10 µM, compound concentration 10 uM
[3] = 48 h, 1 µM, compound concentration 1 uM
[4] = 48 h, 10 µM, compound concentration 10 uM
[5] = 12 h, 1 µM, compound concentration 1 uM
[6] = 12 h, 10 µM, compound concentration 10 uM

## O=C(Nc1ccnc(NC(=O)C2CC2)c1)c1c(Cl)cccc1Cl
HEK-293T; [1]
  Population Healthy Nuclei (%): 84% and 85%
  Population Hoechst High Intensity Objects (%): 5% and 6%
  Population Membrane Permeable-Phenotype (%): 4% and 3%
  Population Mitochondria Different-Phenotype (%): 3%
  Population Mitotic Cells (%): 62% and 50%
  Population Normal (%): 94% and 93%
  Population Pyknosed Nuclei (%): 10% and 9%
  Population Tubulin-Different-Phenotype (%): 17% and 19%
  Total Cell Count: 1049 and 883
HEK-293T; [2]
  Population Apoptotic (%): 42% and 69%
  Population Fragmented Nuclei (%): 3% and 5%
  Population Healthy Nuclei (%): 92% and 90%
  Population Hoechst High Intensity Objects (%): 4% and 3%
  Population Membrane Permeable-Phenotype (%): 1%
  Population Mitochondria Different-Phenotype (%): 2% and 3%
  Population Mitotic Cells (%): 57% and 30%
  Population Normal (%): 95% and 96%
  Population Pyknosed Nuclei (%): 3% and 4%
  Population Tubulin-Different-Phenotype (%): 14% and 15%
  Total Cell Count: 757 and 769
HEK-293T; [3]
  Population Apoptotic (%): 19% and 24%
  Population Fragmented Nuclei (%): 9% and 7%
  Population Healthy Nuclei (%): 85% and 87%
  Population Hoechst High Intensity Objects (%): 7%
  Population Membrane Permeable-Phenotype (%): 3% and 4%
  Population Mitochondria Different-Phenotype (%): 0% and 1%
  Population Mitotic Cells (%): 80% and 75%
  Population Normal (%): 92%
  Population Pyknosed Nuclei (%): 4%
  Population Tubulin-Different-Phenotype (%): 10% and 11%
  Total Cell Count: 2441 and 1608
HEK-293T; [4]
  Population Apoptotic (%): 38% and 32%
  Population Fragmented Nuclei (%): 11%
  Population Healthy Nuclei (%): 86% and 85%
  Population Hoechst High Intensity Objects (%): 6% and 5%
  Population Membrane Permeable-Phenotype (%): 1% and 0%
  Population Mitochondria Different-Phenotype (%): 2%
  Population Mitotic Cells (%): 61% and 67%
  Population Normal (%): 93% and 94%
  Population Pyknosed Nuclei (%): 2% and 3%
  Population Tubulin-Different-Phenotype (%): 8% and 7%
  Total Cell Count: 1085 and 965
U2OS; [5]
  Population Apoptotic (%): 33% and 84%
  Population Hoechst High Intensity Objects (%): 0%
  Population Membrane Permeable-Phenotype (%): 4% and 3%
  Population Mitochondria Different-Phenotype (%): 0% and 4%
  Population Normal (%): 100%
  Population Tubulin-Different-Phenotype (%): 81% and 83%
  Total Cell Count: 114 and 143
U2OS; [6]
  Population Apoptotic (%): 60% and 58%
  Population Healthy Nuclei (%): 36% and 74%
  Population Hoechst High Intensity Objects (%): 0%
  Population Mitochondria Different-Phenotype (%): 14% and 0%
  Population Mitotic Cells (%): 40% and 41%
  Population Normal (%): 100%
  Population Pyknosed Nuclei (%): 26% and 19%
  Population Tubulin-Different-Phenotype (%): 71% and 58%
U2OS; [1]
  Population Apoptotic (%): 60% and 90%
  Population Hoechst High Intensity Objects (%): 0%
  Population Membrane Permeable-Phenotype (%): 4% and 3%
  Population Mitochondria Different-Phenotype (%): 0% and 2%
  Population Normal (%): 99% and 100%
  Population Pyknosed Nuclei (%): 3% and 12%
  Population Tubulin-Different-Phenotype (%): 76% and 90%
  Total Cell Count: 131 and 182
U2OS; [2]
  Population Apoptotic (%): 66% and 87%
  Population Healthy Nuclei (%): 32% and 62%
  Population Hoechst High Intensity Objects (%): 0%
  Population Mitochondria Different-Phenotype (%): 10% and 0%
  Population Mitotic Cells (%): 33% and 12%
  Population Normal (%): 100%
  Population Pyknosed Nuclei (%): 19% and 29%
  Population Tubulin-Different-Phenotype (%): 70% and 66%
U2OS; [3]
  Population Apoptotic (%): 75% and 76%
  Population Healthy Nuclei (%): 32% and 82%
  Population Hoechst High Intensity Objects (%): 0%
  Population Membrane Permeable-Phenotype (%): 5% and 1%
  Population Mitochondria Different-Phenotype (%): 2% and 1%
  Population Mitotic Cells (%): 25% and 23%
  Population Normal (%): 99% and 100%
  Population Pyknosed Nuclei (%): 3% and 10%
  Population Tubulin-Different-Phenotype (%): 89% and 92%
U2OS; [4]
  Population Apoptotic (%): 100% and 80%
  Population Hoechst High Intensity Objects (%): 0%
  Population Membrane Permeable-Phenotype (%): 16% and 14%
  Population Mitochondria Different-Phenotype (%): 16% and 6%
  Population Mitotic Cells (%): 0% and 20%
  Population Normal (%): 100% and 99%
  Population Pyknosed Nuclei (%): 23% and 35%
  Population Tubulin-Different-Phenotype (%): 50% and 68%
